An excerpt weighted towards active compounds, which were near 2.3% of everything screened.
TRPC4 potent: positive allosteric modulators of TRPC4, primary screen, cell-based, mouse TRPC4beta, HEK293 mu-opioid, Fluo-4 calcium | B-score at 10 µM | Short transient receptor potential channel 4 (Mus musculus), Q9QUQ5 | 310,000 compounds, 0.42% hits | DAMGO EC20, Fluo-4 Ca2+ flux; stronger effect = higher value;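 active means B-score of calcium response area above 5 SD of library B-scores, with initial fluorescence ratio within 5 SD of library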;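 further: B-score of integrated fluorescence ratio over time as area under calcium response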
TRPC6 inh: mouse TRPC6 channel inhibitors, primary screen, cell-based, HEK293, membrane potential dye; Short transient receptor potential channel 6 (Mus musculus), Q61143; ACh-evoked depolarization; stronger effect = lower value; B-score at 10 µM; 310,000 compounds, 1.1% hits; AID 2553, 2010;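 active means B-score under library mean minus 3 SD, initial fluorescence not abnormally high, positive integrated signal ratio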;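 further: B-score derived from integrated fluorescence ratio over the kinetic read; more negative B-score means stronger inhibition of depolarization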
Target sequence (Q61143 whole entry, looked up): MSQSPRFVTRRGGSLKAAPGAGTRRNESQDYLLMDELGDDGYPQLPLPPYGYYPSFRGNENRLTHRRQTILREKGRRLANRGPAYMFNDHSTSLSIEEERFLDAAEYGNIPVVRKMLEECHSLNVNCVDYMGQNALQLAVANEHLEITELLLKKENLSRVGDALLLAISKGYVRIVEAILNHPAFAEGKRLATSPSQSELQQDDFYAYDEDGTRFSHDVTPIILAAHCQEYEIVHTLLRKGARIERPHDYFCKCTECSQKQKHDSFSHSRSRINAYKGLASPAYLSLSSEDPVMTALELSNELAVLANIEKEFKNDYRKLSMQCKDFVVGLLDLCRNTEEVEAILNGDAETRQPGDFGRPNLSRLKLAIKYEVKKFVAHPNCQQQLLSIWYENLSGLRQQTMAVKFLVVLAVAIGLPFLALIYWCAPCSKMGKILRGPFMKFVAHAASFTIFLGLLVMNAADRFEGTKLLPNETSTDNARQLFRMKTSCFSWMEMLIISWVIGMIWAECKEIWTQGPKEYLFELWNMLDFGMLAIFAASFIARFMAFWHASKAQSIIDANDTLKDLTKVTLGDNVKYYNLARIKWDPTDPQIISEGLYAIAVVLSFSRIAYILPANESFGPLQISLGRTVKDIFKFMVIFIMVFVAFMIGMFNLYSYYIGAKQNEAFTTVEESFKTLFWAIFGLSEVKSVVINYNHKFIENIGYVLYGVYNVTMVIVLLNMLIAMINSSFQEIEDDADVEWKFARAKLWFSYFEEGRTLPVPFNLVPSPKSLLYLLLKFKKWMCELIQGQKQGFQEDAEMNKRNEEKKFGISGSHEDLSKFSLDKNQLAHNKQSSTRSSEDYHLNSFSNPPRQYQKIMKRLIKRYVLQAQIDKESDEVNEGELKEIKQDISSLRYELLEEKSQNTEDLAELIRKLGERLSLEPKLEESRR
TRPC6 act: mouse TRPC6 channel activators, primary screen, cell-based, HEK293, membrane potential dye. Short transient receptor potential channel 6 (Mus musculus), Q61143. HEK293-TRPC6 membrane potential dye fluorescence; stronger effect = higher value. B-score at 10 µM. 310,000 compounds, 0.13% hits;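 active means B-score of the integrated fluorescence ratio above library mean plus 3 SD, and starting fluorescence ratio within library mean plus 5 SD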;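 further: higher score means more depolarization so channel activation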
TRPC4 block: inhibitors of mouse TRPC4 channel, primary screen, Fluo4 calcium, HEK293 TRPC4beta/mu-opioid cells; DAMGO-evoked Fluo4 calcium flux; stronger effect = lower value; Short transient receptor potential channel 4 (Mus musculus), Q9QUQ5; 300,000 compounds, 0.39% hits; B-score at 10 µM;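 active means B-score over 3 SD under the library average, no early fluorescence shift, positive overall ratio signal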
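material = TRPC4beta/mu-opioid receptor HEK293 cell line | probe or stimulus = sequential submaximal and maximal DAMGO stimulation | compound dosing = one concentration per compound | measured by = Fluo4 Ca2+ flux fluorescence | evaluation = integrated fluorescence ratio relative to baseline, converted to per-well B score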
TRPC4 act: activators of mouse TRPC4 channel, primary screen, Fluo4 calcium, HEK293 TRPC4beta/mu-opioid cells. 310,000 compounds, 0.49% hits. Fluo4 calcium fluorescence; stronger effect = higher value. AID 2237, 2010. B-score at 10 µM. Short transient receptor potential channel 4 (Mus musculus), Q9QUQ5;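 active means B-score above 5 SD of library B-scores, and initial fluorescence ratio not above library mean plus 5 SD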;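 further: positive B-score marks a calcium rise read as TRPC4 activation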
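System – HEK293 cells stably co-expressing mouse TRPC4beta and mu-opioid receptor · Signal – Fluo4 calcium-sensitive dye fluorescence, kinetic, 1 Hz baseline · Benchmarks – buffer (low) and maximal DAMGO (high) · Read-out – B score of integrated fluorescence ratio per well · Incubation – dye loading 45 min room temperature, 110 s kinetic read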
TRPC4 spec 2: second selectivity test of TRPC6 inhibitors: effect on mouse TRPC4 | HEK293 TRPC4/MOR, membrane potential dye fluorescence; channel activated by saturating DAMGO dose | inhibition, % at 10 µM | AID 2776 | 920 compounds, 42% hits | shares compounds with TRPC6 inh;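 active means compounds whose fluorescence signal differed from control wells by over 3 SD, either direction, in both duplicate plates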
TRPC4 spec: mouse TRPC4 modulation by TRPC6 hits, confirmation, selectivity assay for TRPC6 inhibitor project, cell-based, HEK293 TRPC4/mu-opioid, membrane potential dye; shares compounds with TRPC6 inh; membrane potential fluorescence; activity change, negative = inhibition, % at 10 µM; 920 compounds, 61% hits;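 active means rise or fall in signal beyond 3 SD of buffer-only wells in both replicate plates, either sign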;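 further: integrated kinetic ratio of fluorescence range over baseline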
HEK293 MPD ctr 2-1: nonspecific membrane potential effects, parental HEK293, confirmation, counter-screen for TRPC6 inhibitor project, cell-based, second counter screen | shares compounds with TRPC6 inh | parental HEK293 membrane potential dye fluorescence; maximal acetylcholine challenge after compound addition | signal change vs control, % at 10 µM | 920 compounds, 31% hits | AID 2779, 2010;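 active means membrane potential signal moving either way by over 3 SD of the maximum-effect control, in both duplicate plates, meaning non-specific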
HEK293 MPD ctr-1: membrane potential modulation in parental HEK293, confirmation, counter-screen for TRPC6 inhibitor project, cell-based; AID 2780, 2010; shares compounds with TRPC6 inh; membrane potential signal change, % at 10 µM; parental HEK293 membrane potential dye fluorescence; 920 compounds, 60% hits;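 active means membrane potential signal shifting up or down by more than 3 SD of buffer-only wells, on both duplicate plates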
HEK293 MPD ctr-2: parental HEK293 membrane potential modulation, confirmation, counter-screen for TRPC6 modulator project, cell-based | membrane potential signal change, % at 10 µM | shares compounds with TRPC6 inh | membrane potential dye fluorescence | 2,400 compounds, 51% hits;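 active means membrane potential signal moves up or down beyond 5 SD from buffer-only wells, on both duplicate plates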
HEK293 MPD ctr 2-2: parental HEK293 nonspecific activity of TRPC6 modulators, second screen; shares compounds with TRPC6 inh; membrane potential dye fluorescence; after compound, maximal acetylcholine stimulation; inhibition, % at 10 µM; 2,400 compounds, 14% hits;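 active means membrane potential signal drops by more than 5 SD from the mean control signal, in both duplicate plates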;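 further: plate controls were acetylcholine ECmax control wells for no effect and buffer only wells for full effect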
TRPC4 ctr mod: TRPC4 modulation by TRPC6 hit compounds, confirmation, selectivity assay for TRPC6 modulator project, cell-based, HEK293 TRPC4/mu-opioid, membrane potential dye, mouse; membrane potential fluorescence; percent change from control (negative = decrease, positive = increase), % at 10 µM; AID 488927, 2010; 2,400 compounds, 69% hits; shares compounds with TRPC6 inh;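 active means membrane potential signal moved up or down beyond 5 SD of buffer control wells, in both duplicate plates, actives on both sides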;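 further: plate controls were assay buffer wells for no effect and DAMGO maximal-effect wells for full effect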
TRPC4 ctr inh 2: second check of whether TRPC6 modulators also affect mouse TRPC4; 2,400 compounds, 55% hits; HEK293 TRPC4/mu-opioid, membrane potential dye fluorescence; stimulated with maximal-effect DAMGO; shares compounds with TRPC6 inh; AID 488928; inhibition, % at 10 µM;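 active means drop in membrane potential signal beyond 5 SD of the control wells in both duplicate plates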;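 further: TRPC4 counter screen for TRPC6 hits run under conditions tuned for TRPC6 not TRPC4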
TRPC6 block conf: mouse TRPC6 channel inhibitors, confirmation, HEK293 cells, membrane potential dye, duplicate | shares compounds with TRPC6 inh | ACh-evoked depolarization | inhibition, % at 10 µM | 3,300 compounds, 43% hits | AID 488960, 2010;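 active means fluorescence ratio falls more than 5 SD below the full-stimulation control mean, in both duplicate runs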;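 further: integrated fluorescence ratio of peak minus minimum over baseline after agonist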
TRPC6 act conf: mouse TRPC6 channel activators, confirmation, HEK293 cells, membrane potential dye, duplicate; shares compounds with TRPC6 inh; HEK293-TRPC6 membrane potential dye fluorescence, FDSS; activation, % at 10 µM; 2,800 compounds, 11% hits;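 active means ratio signal rise beyond 5 SD above unstimulated control wells' mean, seen in both duplicate runs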;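 further: plate controls were buffer EC0 wells for no effect and acetylcholine ECmax response for full effect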
Active calls of the source: *; i = inactive; . = not tested or not shown; + = active, no number.

SMILES	TRPC4 potent	TRPC6 inh	TRPC6 act	TRPC4 block	TRPC4 act	HEK293 MPD ctr-2	HEK293 MPD ctr 2-2	TRPC4 ctr mod	TRPC4 ctr inh 2	TRPC6 block conf	TRPC6 act conf	others
CCC(C)NC(=O)Cn1ccc2cc(S(=O)(=O)N3CCCCCC3)ccc21 (configuration not stated)	i	i	i	i	i	.	.	.	.	.	.
O=S(=O)(NN1CCOCC1)c1cc(Cl)cc(Cl)c1O	i	i	i	i	i	.	.	.	.	.	.
O=C(Oc1ccc2c(c1)OCC2=O)c1ccccc1	i	-5.8*	i	i	i	i	i	i	i	i	.
CCCN=C(Nc1ccc(Cl)cc1)c1cccnc1	i	i	i	i	i	.	.	.	.	.	.
CCN1CCN(c2ccc(S(=O)(=O)N3CCCCC3)cc2NC(=O)COc2cc(C)ccc2Cl)CC1	25*	-5.7*	i	i	i	i	i	i	54%*	i	i
Cc1ccc(S(=O)(=O)N(Cc2ccc(F)cc2)Cc2ccco2)cc1	i	i	i	i	i	.	.	.	.	.	.
CCOC(=O)N1CCC(N(C(=O)Nc2ccc(Cl)c(Cl)c2)C(C)CC)CC1 (configuration not stated)	i	-6.4*	i	i	i	i	i	i	i	i	i
CCOC(=O)c1cnc2ccc(C(=O)OC)cc2c1Nc1ccc(C(=O)O)cc1	i	-5.2*	i	i	i	-248%*	i	-37%*	43%*	i	i
CCC(C)N(CCNC(=O)CC1Oc2ccc(C)cc2NC1=O)C1CCCCC1 (configuration not stated)	i	-8.4*	i	i	i	.	.	.	.	53%*	.	TRPC4 spec 2=i;TRPC4 spec=17%*;HEK293 MPD ctr 2-1=i;HEK293 MPD ctr-1=13%*
Nc1nc(N2CCN(C(=O)c3ccco3)CC2)nc2ccc(Br)cc12	i	i	i	i	i	.	.	.	.	.	.
CC[n+]1cccc(-c2nc3ccccc3s2)c1	i	-5.5*	i	i	i	-162%*	i	-26%*	i	i	i
OC(c1cc(-c2ccc(C(F)(F)F)cc2)nc(C(F)(F)F)c1)C1CCCCN1 (configuration not stated)	i	-5.9*	i	i	43*	i	57%*	-10%*	54%*	i	i
O=C(NCCCn1ccnc1)C1c2ccccc2Oc2ccccc21	i	-6*	i	i	i	i	i	32%*	i	i	i
CC(NC(=O)c1c(O)c2ccccc2n(C)c1=O)c1ccccc1 (configuration not stated)	i	i	i	i	i	.	.	.	.	.	.
Cc1cccn2c(CNCCc3ccco3)c(C(=O)N3CCOCC3)nc12	i	i	i	i	i	.	.	.	.	.	.
O=C(CCl)Nc1c2c(nn1-c1ccccc1)CSC2	i	i	i	i	i	.	.	.	.	.	.
O=C(Nc1ccc(Cl)cc1Cl)c1ccc2c(=O)n3c(nc2c1)CCC3	i	-5.1*	i	i	59*	276%*	114%*	34%*	i	i	.
CCOC(=O)C1(Cc2cccc(OC)c2)CCN(Cc2cccn2-c2nccs2)CC1	i	-6.5*	i	i	i	207%*	i	34%*	86%*	i	.
COc1ccccc1C(=O)N(Cc1ccc(Cl)cc1)C1CCS(=O)(=O)C1 (configuration not stated)	i	i	i	i	i	.	.	.	.	.	.
Cc1c(C(=O)N(CCC#N)c2ccccc2)sc2nc3n(c(=O)c12)CCCC3	i	i	i	i	i	.	.	.	.	.	.
CCS(=O)(=O)N1CCN(c2ccc([N+](=O)[O-])c(NC(C)c3ccccc3)c2)CC1 (configuration not stated)	i	i	i	i	i	.	.	.	.	.	.
CCCCCCN1C=CC(=C/C=C(\C#N)C(=O)OCC)C=C1	i	-9.6*	78*	i	61*	+	87%*	250%*	i	i	566%*
N#Cc1nc(/C=C/c2ccccc2)oc1NCCCN1CCOCC1	i	-7.1*	i	i	i	.	.	.	.	i	i	TRPC4 spec 2=i;TRPC4 spec=i;HEK293 MPD ctr 2-1=i;HEK293 MPD ctr-1=i
OCCNCc1cc(Br)ccc1OCc1ccc(Cl)cc1	i	-5.7*	i	i	i	102%*	i	17%*	89%*	45%*	.
COc1ccc(C(=O)OCCN2CCCCC2)cc1	i	i	i	i	i	.	.	.	.	.	.
